{
  "source": "ChEMBL document CHEMBL4402564",
  "about": "“Synthetic Lethality in Pancreatic Cancer: Discovery of a New RAD51-BRCA2 Small Molecule Disruptor That Inhibits Homologous Recombination and Synergizes with Olaparib” (J Med Chem, 2020)",
  "key": {"BXPC-3 [1]": {"system": "BXPC-3", "test": "Induction of apoptosis in human BxPC3 cells assessed as increase in fluorescence at 20 uM after 72 hrs by DAPI/PI staining based fluorescence microscopic analysis", "format": "functional, cell-based", "summary_of_the_method": "(§1)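 BxPC-3 cells treated 72 h with disruptor alone or with olaparib, then stained with mixed DAPI (cell-permeable, nuclear condensation) and propidium iodide (membrane integrity loss). Nuclear morphology and dye uptake examined by fluorescence microscopy.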"}, "BXPC-3 [2]": {"system": "BXPC-3", "test": "Induction of DNA damage in human BxPC3 cells assessed as micronuclei formation at 20 uM after 72 hrs in presence of olaparib by DAPI-staining based fluorescence microscopic analysis", "format": "functional, cell-based", "summary_of_the_method": "(§2)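 BxPC-3 cultures treated 72 h with 20 μM disruptor, alone or with 10 μM olaparib, in 0.6% DMSO medium. Micronuclei outside the main nucleus visualized by DNA staining under the microscope. Percentage of micronucleated cells scored.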"}, "CAPAN-1": {"system": "CAPAN-1", "test": "Synergistic antiproliferative activity against BRCA2 defective human Capan1 cells at 20 uM after 72 hrs in presence of 10 uM olaparib by CellTiter-Glo luminescent cell viability assay", "format": "functional, cell-based", "summary_of_the_method": "(§3)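 HK-2 cells are non-neoplastic immortalized human kidney cells grown in DMEM:F12 with 40 ng/mL dexamethasone. Capan-1 cells are BRCA2-defective and grown in RPMI 1640 with 10% FBS and 2 mM glutamine. Both exposed to disruptor with olaparib in 0.6% DMSO medium for an antiproliferative read-out. Drug interaction assessed by two-way ANOVA and combination index (CI <0.8 synergism, 0.8–1.2 additive).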"}, "[3]": {"biological_target": "T1, DNA repair protein RAD51 homolog 1 (Homo sapiens) (UniProt Q06609)", "T1 sequence (whole entry)": "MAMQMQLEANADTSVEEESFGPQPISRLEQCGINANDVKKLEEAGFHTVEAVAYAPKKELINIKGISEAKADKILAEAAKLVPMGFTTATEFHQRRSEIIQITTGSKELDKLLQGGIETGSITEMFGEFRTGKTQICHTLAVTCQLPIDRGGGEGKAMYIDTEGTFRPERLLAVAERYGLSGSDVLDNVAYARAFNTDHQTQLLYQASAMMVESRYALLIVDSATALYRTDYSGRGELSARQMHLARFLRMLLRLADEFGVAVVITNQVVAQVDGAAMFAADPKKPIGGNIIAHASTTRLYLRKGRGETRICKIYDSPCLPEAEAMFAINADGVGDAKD", "test": "Inhibition of RAD51 in human BxPC3 cells assessed as increase in gamma-H2AX labelling at 20 uM after 48 hrs in presence of 10 uM olaparib by immunofluorescence microscopic analysis", "format": "cell-based", "summary_of_the_method": "(§4)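 Cells exposed 48 h to 20 μM disruptor alone or with 10 μM olaparib, in medium with 0.6% DMSO. Nuclear γ-H2AX foci visualized by immunofluorescence and percentage of labeled nuclei scored. BxPC-3 (functional BRCA2) and Capan-1 (BRCA2-defective) cultures in RPMI 1640 with 10% FBS.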"}, "BXPC-3 [4]": {"system": "BXPC-3", "test": "Antiproliferative activity against human BxPC3 cells assessed as increase in cell death at 10 to 15 uM after 72 hrs in presence of olaparib by CellTox Green assay", "format": "functional, cell-based", "summary_of_the_method": "(§5)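 BxPC-3 cells in RPMI 1640 with 10% FBS and 2 mM glutamine. Exposed 72 h to disruptor alone or with 10 μM olaparib, in medium containing 0.6% DMSO. Cell death measured in parallel with viability. Disruptor-only and combination cultures compared statistically.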"}, "HK-2": {"system": "HK-2", "test": "Cytotoxicity against human HK2 cells at 20 uM after 72 hrs in presence of 10 uM olaparib by CellTiter-Glo luminescent cell viability assay", "format": "cell-based", "conditions": "hk-2, 72 h", "summary_of_the_method": "as §3"}, "[5]": {"biological_target": "T1, DNA repair protein RAD51 homolog 1 (Homo sapiens)", "test": "Inhibition of RAD51 in BRCA2 defective human Capan1 cells assessed as increase in gamma-H2AX labelling at 20 uM after 48 hrs in presence of olaparib by immunofluorescence microscopic analysis", "summary_of_the_method": "as §4"}, "BXPC-3 [6]": {"system": "BXPC-3", "test": "Induction of DNA damage in human BxPC3 cells assessed as micronuclei formation at 20 uM after 72 hrs by DAPI-staining based fluorescence microscopic analysis", "format": "functional, cell-based", "summary_of_the_method": "as §2"}, "BXPC-3 [7]": {"system": "BXPC-3", "test": "Antiproliferative activity against human BxPC3 cells assessed as increase in cell death at 20 uM after 72 hrs in presence of olaparib by CellTox Green assay", "format": "functional, cell-based", "summary_of_the_method": "as §5"}, "[8]": {"biological_target": "T1, DNA repair protein RAD51 homolog 1 (Homo sapiens)", "test": "Inhibition of RAD51 in human BxPC3 cells assessed as reduction in cisplatin-induced RAD51 foci formation at 20 uM preincubated for 1 hr in presence of cisplatin and followed by compound wash out and further incubated with fresh medium containing compounds for 4 hrs by DAPI-staining based immunofluorescence analysis", "format": "cell-based", "summary_of_the_method": "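DNA damage induced in BxPC-3 by 1 h exposure to 50 μM cisplatin, with or without 20 μM disruptor. RAD51 nuclear foci immunostained and percentage of RAD51-labeled nuclei counted.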"}, "BXPC-3 [9]": {"system": "BXPC-3", "test": "Synergistic antiproliferative activity against human BxPC3 cells at 20 uM after 72 hrs in presence of 10 uM olaparib by CellTiter-Glo luminescent cell viability assay", "format": "functional, cell-based", "summary_of_the_method": "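BxPC-3 viability data from 72 h exposure to disruptor with 10 μM olaparib (0.6% DMSO medium) used to compute a combination index. CI <0.8 taken as synergism and 0.8–1.2 as additive. CI at each dose tested for difference from 0.8.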"}, "[10]": {"biological_target": "T1, DNA repair protein RAD51 homolog 1 (Homo sapiens)", "test": "Inhibition of RAD51 in human BxPC3 cells assessed as reduction in homologous recombination incubated for 5 hrs by RT-PCR analysis", "format": "cell-based", "summary_of_the_method": "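Commercial two-plasmid recombination assay in BxPC-3 cells, with compound applied at different doses for 5 h simultaneously with plasmid transfection. Tested up to 40 μM, limited by solubility. Dose giving 50% HR inhibition estimated by polynomial regression.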"}, "BXPC-3 [11]": {"system": "BXPC-3", "test": "Induction of apoptosis in human BxPC3 cells assessed as increase in fluorescence at 20 uM after 72 hrs in presence of olaparib by DAPI/PI staining based fluorescence microscopic analysis", "format": "functional, cell-based", "summary_of_the_method": "as §1"}, "BXPC-3 [12]": {"system": "BXPC-3", "test": "Antiproliferative activity against human BxPC3 cells at 15 uM after 72 hrs in presence of olaparib by CellTiter-Glo luminescent cell viability assay", "format": "functional, cell-based", "summary_of_the_method": "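BxPC-3 cells grown in RPMI 1640 with 10% FBS, penicillin/streptomycin and 2 mM glutamine. Disruptor given alone or with 10 μM olaparib in medium containing 0.6% DMSO, with the same DMSO in controls. Viability read at 72 h, measured alongside cell death.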"}},
  "note": "The source made the active and inactive calls. No cut-off for these calls is given here.",
  "data": [
    {"smiles": "CCC(=O)N1N=C(c2c(-c3ccccc3)c3cc(Cl)ccc3[nH]c2=O)CC1c1ccc(OC)cc1", "note": "(racemic)", "values": [
      {"measurement": "Activity", "setting": "BXPC-3 [1]", "result": "Active"},
      {"measurement": "Activity", "setting": "BXPC-3 [2]", "result": "Active"},
      {"measurement": "Activity", "setting": "CAPAN-1", "result": "Active"},
      {"measurement": "inhibition", "setting": "[3]", "result": "Active"},
      {"measurement": "Activity", "setting": "BXPC-3 [4]", "result": "inactive"},
      {"measurement": "Activity", "setting": "HK-2", "result": "Non-Toxic"},
      {"measurement": "inhibition", "setting": "[5]", "result": "inactive"},
      {"measurement": "Activity", "setting": "BXPC-3 [6]", "result": "Active"},
      {"measurement": "Activity", "setting": "BXPC-3 [7]", "result": "Active"},
      {"measurement": "inhibition", "setting": "[8]", "result": "Active"},
      {"measurement": "Activity", "setting": "BXPC-3 [9]", "result": "Active"},
      {"measurement": "inhibition", "setting": "[10]", "result": "Dose-dependent effect"},
      {"measurement": "Activity", "setting": "BXPC-3 [11]", "result": "Active"},
      {"measurement": "Activity", "setting": "BXPC-3 [12]", "result": "Active"}
    ]}
  ]
}
